Converted amounts (≈) assume the structure as drawn. The source made the active and inactive calls. The rule behind the calls is not given here.
Tests used:
[1] = Selectivity index, ratio of IC50 for cytotoxicity against PMA-differentiated THP-1 macrophages to IC50 for antileishmanial activity against log phase of wild type Leishmania donovani MHOM/80/IN/Dd8 promastigotes; assay type: toxicity; details: human; read-out: Ratio IC50
[2] = Cytotoxicity against human PMA-differentiated THP-1 macrophages assessed as inhibition of cell growth by MTT assay; assay type: toxicity, cell-based, Macrophage
How it was run: (§1)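 About 2 × 10^5 THP-1 monocytes were differentiated with 20 ng/mL PMA for 48 h at 37 °C, and non-adherent cells were washed off with serum-free medium. Adherent macrophages were exposed to 10, 20, 50 and 100 µM compound for 48 h at 37 °C in 5% CO2. Viability was read by MTT.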

Leishmania donovani [3] = assay: Antileishmanial activity against log phase of wild type Leishmania donovani MHOM/80/IN/Dd8 promastigotes assessed as inhibition of cell growth incubated for 48 hrs by MTT assay; assay type: functional, organism-based; details: MHOM/80/IN/Dd8, 48 h
How it was run: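 L. donovani Dd8 promastigotes grown at 24 °C, pH 7.2, in HEPES-modified RPMI-1640 with 10% heat-inactivated FBS and antibiotics. 2 × 10^5 log-phase cells were exposed to 10–100 µM compound (10 mM DMSO stocks diluted in medium) for 48 h at 24 °C. MTT (400 µg/mL final) was added for 4 h at 37 °C, formazan dissolved in DMSO, and A540 read. IC50 was taken against untreated cells; mean ± SD of three independent experiments.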

Leishmania donovani [4] = assay: Antileishmanial activity against amastigote stage of Leishmania donovani MHOM/SD/62/IS-CL2D assessed as inhibition of parasite growth incubated for 3 days by CellTiter 96 Aqueous Non-Radioactive Cell Proliferation Assay; assay type: functional, organism-based; details: 72 h
Leishmania donovani [5] = assay: Induction of ROS generation in wild type Leishmania donovani MHOM/80/IN/Dd8 promastigotes at 5 to 10 uM incubated for 48 hrs by MitoSOX red dye based fluorescence spectrophotometric analysis; assay type: functional, organism-based; details: dose 5-10 µM
How it was run: (§2)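 Promastigotes at about 1 × 10^6/mL were treated at ~5 or ~10 µM for 3, 6, 24 and 48 h, with 0.2% DMSO as vehicle and antimycin A (10 µM) as positive control. Cells were washed twice in HBSS and stained with 5 µM MitoSOX red for 20 min at 25 °C. Fluorescence was read at 510/580 nm ex/em.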

Leishmania donovani [6] = assay: Induction of ROS generation in wild type Leishmania donovani MHOM/80/IN/Dd8 promastigotes at 10 uM incubated for 24 hrs by MitoSOX red dye based fluorescence spectrophotometric analysis; assay type: functional; how it was run: as §2
Leishmania donovani [7] = assay: Induction of ROS generation in wild type Leishmania donovani MHOM/80/IN/Dd8 promastigotes at 5 uM incubated for 24 hrs by MitoSOX red dye based fluorescence spectrophotometric analysis relative to control; assay type: functional; how it was run: as §2
Leishmania amazonensis = assay: Antileishmanial activity against Leishmania amazonensis assessed as inhibition of parasite growth; assay type: functional, organism-based
Leishmania braziliensis = assay: Antileishmanial activity against Leishmania braziliensis assessed as inhibition of parasite growth; assay type: functional, organism-based
Leishmania mexicana = assay: Antileishmanial activity against Leishmania mexicana assessed as inhibition of parasite growth; assay type: functional, organism-based
Macrophage = assay: Cytotoxicity against human PMA-differentiated THP-1 macrophages assessed as inhibition of cell growth measured upto 100 uM by MTT assay; assay type: toxicity, cell-based; how it was run: as §1
Leishmania donovani [8] = assay: Induction of ROS generation in wild type Leishmania donovani MHOM/80/IN/Dd8 promastigotes incubated for 24 hrs by MitoSOX red dye based fluorescence spectrophotometric analysis; assay type: functional, organism-based
How it was run: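 Promastigotes were grown at 24 °C in HEPES-modified RPMI-1640 with 10% heat-inactivated FBS, pH 7.2. About 1 × 10^6 parasites/ml were exposed to ~5 µM or ~10 µM test compound. Controls were untreated cells, antimycin A (10 µM) and 0.2% DMSO vehicle. Cells were washed twice in HBSS and stained with 5 µM MitoSOX red for 20 min at 25 °C. Fluorescence was read at ex 510/em 580 nm.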

Leishmania donovani [9] = assay: Antileishmanial activity against Leishmania donovani assessed as inhibition of parasite growth incubated for 2 hrs by y [3H]thymidine incorporation assay; assay type: functional, organism-based

Structure (SMILES)	selectivity ratio [1]	IC50 [2] [µM]	IC50 (Leishmania donovani [3]) [µM]	further results
NCCNc1nc(-c2ccc(Cl)cc2)nc2ccccc12	2.3	15	6.5	–
O=C1c2cc(I)ccc2-n2c1nc1ncccc1c2=O	–	–	–	IC50 (Leishmania donovani [4]): 0.016 µg/mL (≈ 0.0427 µM)
COc1ccc(-c2nc(NCCCN(C)C)c3ccccc3n2)cc1	13.5	67.5	5	Activity (Leishmania donovani [5]): Active; Activity (Leishmania donovani [6]): 119%; Activity (Leishmania donovani [7]): 63%
COc1ccc(-c2nc(NCCN(C)C)c3ccccc3n2)cc1O	3.46	22.5	6.5	–
CN(C)CCNc1nc(-c2ccc(O)cc2)nc2ccccc12	9.27	51	5.5	–
COc1ccc(-c2nc(NCCN(C)C)c3ccccc3n2)cc1	11	57	5	Activity (Leishmania donovani [5]): Active; Activity (Leishmania donovani [6]): 82%; Activity (Leishmania donovani [7]): 50%
CCCCCCCCCCCCCCCCOP(=O)([O-])OCC[N+](C)(C)C [MILTEFOSINE]	3.42	36	10.5	–
CN(C)CCCNc1nc(-c2ccc(Cl)cc2)nc2ccccc12	9.53	62	6.5	–
COc1ccc(-c2nc(NCCCN3CCN(C)CC3)c3ccccc3n2)cc1	7.28	53	6.3	–
NCCCCNc1nc(-c2ccc(F)cc2)nc2ccccc12	1.96	64	32.5	–
CN1CCN(CCCNc2nc(-c3ccc(Cl)cc3)nc3ccccc23)CC1	–	–	28.5	–
COc1cccc(-c2nc(O)c3ccccc3n2)c1	–	–	–	EC50 (Leishmania amazonensis): 9.14 µM; EC50 (Leishmania braziliensis): 4.89 µM; EC50 (Leishmania mexicana): 5.29 µM
COc1ccc(-c2nc(NCCCN3CCOCC3)c3ccccc3n2)cc1O	1.76	33.5	19	–
CN(C)CCCNc1nc(-c2ccccc2)nc2ccccc12	> 11.1	> 100	9	–
COc1cc(-c2nc(NCCCN(C)C)c3ccccc3n2)cc(OC)c1OC	2.06	61	29.5	–
COc1cc(-c2nc(NCCN(C)C)c3ccccc3n2)cc(OC)c1OC	7.69	50	6.5	–
COc1cccc(-c2nc(NCCCN(C)C)c3ccccc3n2)c1	6.72	37	5.5	–
CN(C)CCNc1nc(-c2ccc(Cl)cc2)nc2ccccc12	8	60	7.5	–
NCCCCNc1nc(-c2ccc(Cl)cc2)nc2ccccc12	1.08	13	12	–
CN(C)CCCNc1nc(-c2ccc(F)cc2)nc2ccccc12	4.84	63	13	–
COc1ccc(-c2nc(NCCCN3CCOCC3)c3ccccc3n2)cc1	2.24	56	25	–
NCCNc1nc(-c2ccc(F)cc2)nc2ccccc12	2.56	64	25	–
Oc1ccc(-c2nc(NCCCN3CCOCC3)c3ccccc3n2)cc1	1.42	71	50	–
COc1cc(-c2nc(NCCCN3CCOCC3)c3ccccc3n2)cc(OC)c1OC	–	–	–	Activity (Macrophage): Toxic
CCCCCC[C@H]1C(=O)O[C@H](C)[C@H](NC(=O)c2cccc(NC=O)c2O)C(=O)O[C@@H](C)[C@@H]1OC(=O)CC(C)C	–	–	–	Activity (Leishmania donovani [8]): Active
C=CC(C)(C)c1cc(/C=C/C(=O)c2ccc(O)cc2)c(OC)cc1O [LICOAGROCHACONE A]	–	–	–	IC50 (Leishmania donovani [9]): 4 µg/mL (≈ 11.8 µM)
CN1CCN(CCCNc2nc(-c3ccc(F)cc3)nc3ccccc23)CC1	5	40	8	–
COc1cc(-c2nc(NCCCN3CCN(C)CC3)c3ccccc3n2)cc(OC)c1OC	0.6	54	90	–
CN(C)CCCNc1nc(-c2ccc(O)cc2)nc2ccccc12	10	65	6.5	–
